# Assay results taken from ChEMBL document CHEMBL5131562, “1,3-Dioxane-Linked Novel Bacterial Topoisomerase Inhibitors: Expanding Structural Diversity and the Antibacterial Spectrum” (ACS Med Chem Lett, 2022).
# pIC50: −log10 of the molar value.
# Experiments:
# [1] = target: Voltage-gated inwardly rectifying potassium channel KCNH2 (Homo sapiens, UniProt Q12809); assay: Inhibition of hERG cardiac ion channel; type: toxicity
# Outline: (§1)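 hERG channel inhibition was run by a contract lab. […] Determinations were made in duplicate or triplicate (n = 2 or 3).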
# [2] = system: Staphylococcus aureus; assay: Antibacterial activity against cystic fibrosis isolate Staphylococcus aureus by CLSI method; type: functional
# [3] = system: Staphylococcus aureus; assay: Antibacterial activity against Staphylococcus aureus ATCC 29213 by CLSI method; type: functional
# [4] = system: Staphylococcus aureus; assay: Antibacterial activity against methicillin-resistant Staphylococcus aureus USA300 by CLSI method; type: functional
# [5] = system: Staphylococcus aureus; assay: Antibacterial activity against Staphylococcus aureus 3527 by CLSI method; type: functional
# [6] = system: Staphylococcus aureus; assay: Antibacterial activity against Staphylococcus aureus harbouring GyrA D83N mutant by CLSI method; type: functional
# [7] = target: DNA gyrase (Staphylococcus aureus, UniProt P0A0K8+P20831); assay: Inhibition of Staphylococcus aureus DNA gyrase supercoiling activity incubated for 25 min by ethidium bromide/bromophenol blue staining based agarose gel electrophoresis analysis; type: protein-complex assay
# [8] = target: Topoisomerase IV (Staphylococcus aureus, UniProt P0C1S7+P0C1U9); assay: Inhibition of Staphylococcus aureus DNA topoisomerase 4 decatenation activity using kDNA as substrate incubated for 10 to 20 min by ethidium bromide/bromophenol blue staining based agarose gel electrophoresis analysis; type: protein-complex assay
# [9] = system: Staphylococcus aureus; assay: Selectivity ratio of IC50 for inhibition of Staphylococcus aureus DNA topoisomerase 4 decatenation activity to IC50 for inhibition of Staphylococcus aureus DNA gyrase supercoiling activity
# [10] = system: Neisseria gonorrhoeae; assay: Antimicrobial activity against Neisseria gonorrhoeae G strain harbouring type 2 topoisomerase GyrA S91F and ParE G410V mutant incubated for 20 to 24 hrs by CLSI protocol based broth microdilution method; type: functional; conditions: time 20-24 hrs
# [11] = system: Neisseria gonorrhoeae; assay: Antimicrobial activity against wild type Neisseria gonorrhoeae ATCC 49226 incubated for 20 to 24 hrs by CLSI protocol based broth microdilution method; type: functional; conditions: time 20-24 hrs
# [12] = system: Neisseria gonorrhoeae; assay: Antimicrobial activity against wild type Neisseria gonorrhoeae F strain incubated for 20 to 24 hrs by CLSI protocol based broth microdilution method; type: functional; conditions: time 20-24 hrs
# [13] = system: Neisseria gonorrhoeae; assay: Antimicrobial activity against Neisseria gonorrhoeae K strain harbouring type 2 topoisomerase GyrA S91F, D95N and ParC S87R, S88P mutant incubated for 20 to 24 hrs by CLSI protocol based broth microdilution method; type: functional; conditions: time 20-24 hrs
# [14] = system: Neisseria gonorrhoeae; assay: Antimicrobial activity against wild type Neisseria gonorrhoeae O strain incubated for 20 to 24 hrs by CLSI protocol based broth microdilution method; type: functional; conditions: time 20-24 hrs
# [15] = system: Neisseria gonorrhoeae; assay: Antimicrobial activity against wild type Neisseria gonorrhoeae P strain incubated for 20 to 24 hrs by CLSI protocol based broth microdilution method; type: functional; conditions: time 20-24 hrs
# [16] = system: Neisseria gonorrhoeae; assay: Antimicrobial activity against wild type Neisseria gonorrhoeae V strain harbouring type 2 topoisomerase GyrA S91F, D95G and ParC S87R mutant incubated for 20 to 24 hrs by CLSI protocol based broth microdilution method; type: functional; conditions: time 20-24 hrs
# [17] = system: Neisseria gonorrhoeae; assay: Antimicrobial activity against wild type Neisseria gonorrhoeae Y strain harbouring type 2 topoisomerase GyrA S91F, D95G and ParC S87R mutant incubated for 20 to 24 hrs by CLSI protocol based broth microdilution method; type: functional; conditions: time 20-24 hrs
# [18] = Metabolic stability in mouse liver microsomes assessed as half life; type: ADME, Microsome
# [19] = target: hERG (KCNH2) (Homo sapiens, UniProt Q12809); assay: Inhibition of hERG cardiac ion channel at 200 uM relative to control; type: toxicity; outline: as §1
# [20] = Cytotoxicity activity against human K562 cells assessed as inhibition of cellular growth; type: toxicity, cell-based
# Outline: (§2)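 Human K562 leukemia cells were tested alongside K/VP.5, an etoposide-resistant clonal subline derived from them that has reduced levels of human topoisomerase IIα. Cell growth inhibition was expressed as an IC50.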
# [21] = Cytotoxicity activity against human K/VP.5 cells assessed as inhibition of cellular growth; type: toxicity, cell-based; outline: as §2
# [22] = system: Neisseria gonorrhoeae; assay: Antimicrobial activity against wild type Neisseria gonorrhoeae ATCC 49226 incubated for 20 hrs by agar dilution method; type: functional
# [23] = system: Neisseria gonorrhoeae; assay: Antimicrobial activity against Neisseria gonorrhoeae G strain harbouring type 2 topoisomerase GyrA S91F and ParE G410V mutant incubated for 20 hrs by agar dilution method; type: functional
# [24] = system: Neisseria gonorrhoeae; assay: Antimicrobial activity against Neisseria gonorrhoeae M strain harbouring type 2 topoisomerase GyrA S91F,D95G mutant incubated for 20 hrs by agar dilution method; type: functional
# [25] = system: Neisseria gonorrhoeae; assay: Antimicrobial activity against Neisseria gonorrhoeae L strain harbouring type 2 topoisomerase GyrA S91F,D95N and ParC D86N,S88P mutant incubated for 20 hrs by agar dilution method; type: functional
# [26] = Inhibition of Neisseria gonorrhoeae DNA gyrase supercoiling activity incubated for 25 min by ethidium bromide/bromophenol blue staining based agarose gel electrophoresis analysis
# Outline: (§3)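 The N. gonorrhoeae enzymes were assayed separately: supercoiling by DNA gyrase, and decatenation of kDNA by topoisomerase IV. Concentration–response data were collected over at least three independent experiments and summarized with standard deviation, and IC50 values were derived.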
# [27] = Inhibition of Neisseria gonorrhoeae DNA topoisomerase 4 decatenation activity using kDNA as substrate incubated for 10 to 20 min by ethidium bromide/bromophenol blue staining based agarose gel electrophoresis analysis; outline: as §3
smiles,measurement,setting,value
O=c1ccc2ccc(F)c3c2n1CC3C[C@H]1OC[C@H](NCc2cc3c(nn2)OCCO3)CO1 (some centres not stated),pIC50,[1],< 3.70
same,MIC,[2],1 µg/mL
same,MIC,[3],2 µg/mL
same,MIC,[4],4 µg/mL
same,MIC,[5],4 µg/mL
same,MIC,[6],> 8 µg/mL
same,pIC50,[7],5.46
same,pIC50,[8],5.01
same,Ratio IC50,[9],2.8
same,MIC,[10],> 32 µg/mL
same,MIC,[11],32 µg/mL
same,MIC,[12],16 µg/mL
same,MIC,[13],> 32 µg/mL
same,MIC,[14],32 µg/mL
same,MIC,[15],32 µg/mL
same,MIC,[16],32 µg/mL
same,MIC,[17],32 µg/mL
same,half-life,[18],1.7 h
same,inhibition at 200 µM,[19],21%
same,pIC50,[20],3.81
same,pIC50,[21],3.77
COc1ccc2ncc(F)c(C[C@H](O)[C@H]3OC[C@H](NCc4ccc5c(n4)NC(=O)CS5)CO3)c2n1,MIC,[10],≤ 0.03 µg/mL
same,MIC,[11],≤ 0.03 µg/mL
same,MIC,[12],≤ 0.03 µg/mL
same,MIC,[13],≤ 0.03 µg/mL
same,MIC,[14],≤ 0.03 µg/mL
same,MIC,[15],≤ 0.03 µg/mL
same,MIC,[16],≤ 0.03 µg/mL
same,MIC,[17],≤ 0.03 µg/mL
same,MIC,[22],0.25 µg/mL
same,MIC,[23],1 µg/mL
same,MIC,[24],0.5 µg/mL
same,MIC,[25],1 µg/mL
same,pIC50,[26],6.41
same,pIC50,[27],5.44
O=c1ccc2ncc(F)c3c2n1CC3C[C@H]1OC[C@H](NCc2cc3c(nn2)OCCS3)CO1 (some centres not stated),pIC50,[1],< 3.70
same,MIC,[2],2 µg/mL
same,MIC,[3],2 µg/mL
same,MIC,[4],4 µg/mL
same,MIC,[5],4 µg/mL
same,MIC,[6],> 8 µg/mL
same,pIC50,[7],5.74
same,pIC50,[8],5.00
same,Ratio IC50,[9],5.6
same,MIC,[10],> 32 µg/mL
same,MIC,[11],32 µg/mL
same,MIC,[12],8 µg/mL
same,MIC,[13],32 µg/mL
same,MIC,[14],32 µg/mL
same,MIC,[15],32 µg/mL
same,MIC,[16],4 µg/mL
same,MIC,[17],8 µg/mL
same,half-life,[18],1.88 h
same,inhibition at 200 µM,[19],23%
same,pIC50,[20],4.01
same,pIC50,[21],3.71
COc1ccc2ncc(F)c(C[C@H](O)[C@H]3OC[C@H](NC(=O)c4ccc5c(n4)NC(=O)CS5)CO3)c2n1,pIC50,[1],< 4.00
same,MIC,[2],≤ 0.06 µg/mL
same,MIC,[3],0.06 µg/mL
same,MIC,[4],≤ 0.06 µg/mL
same,MIC,[5],≤ 0.06 µg/mL
same,MIC,[6],0.25 µg/mL
same,pIC50,[7],6.82
same,pIC50,[8],6.38
same,Ratio IC50,[9],2.8
same,MIC,[10],0.12 µg/mL
same,MIC,[11],≤ 0.015 µg/mL
same,MIC,[12],≤ 0.015 µg/mL
same,MIC,[13],≤ 0.015 µg/mL
same,MIC,[14],≤ 0.015 µg/mL
same,MIC,[15],≤ 0.015 µg/mL
same,MIC,[16],≤ 0.015 µg/mL
same,MIC,[17],≤ 0.015 µg/mL
same,MIC,[22],0.12 µg/mL
same,MIC,[23],0.25 µg/mL
same,MIC,[24],0.12 µg/mL
same,MIC,[25],0.5 µg/mL
same,half-life,[18],0.0903 h
same,pIC50,[20],5.12
same,pIC50,[21],< 4.00
same,pIC50,[26],6.19
same,pIC50,[27],4.57
